Measurements as given in publication PMC5055850 (Bioorganic & medicinal chemistry, 2016).

Assays:
Assay type in all cases: cell-based
FPR2 = molecular target: T1, FPR2 (Homo sapiens, UniProt P25090); assay: Ca2+ flux assay in FPR2-HL60 cells
T1 sequence (P25090 1-351): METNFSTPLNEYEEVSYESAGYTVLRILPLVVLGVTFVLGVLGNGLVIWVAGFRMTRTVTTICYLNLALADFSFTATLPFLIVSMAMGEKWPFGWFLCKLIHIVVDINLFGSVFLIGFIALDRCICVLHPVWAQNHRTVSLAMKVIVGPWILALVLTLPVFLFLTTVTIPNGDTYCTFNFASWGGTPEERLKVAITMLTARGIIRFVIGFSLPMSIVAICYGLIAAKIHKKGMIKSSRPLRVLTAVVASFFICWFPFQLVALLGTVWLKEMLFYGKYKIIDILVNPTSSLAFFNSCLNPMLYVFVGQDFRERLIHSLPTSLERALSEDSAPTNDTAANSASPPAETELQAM
In short: (§1)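 FPR1-, FPR2- or FPR3-transfected HL-60 cells grown in RPMI 1640 with 10% heat-inactivated FCS, 10 mM HEPES and G418 (1 mg/mL). Cells loaded with Fluo-4 AM (1.25 µg/mL final) for 30 min at 37 °C in the dark, then 2 × 10^5 cells/well. Fluorescence (ex 485/em 538 nm) read every 5 s for 240 s at room temperature. Peak rise over baseline normalized to 5 nM fMLF (FPR1) or 5 nM WKYMVm (FPR2, FPR3). EC50 from 5–6-point nonlinear fits, three independent experiments.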

[1] = tested on: mouse polymorphonuclear neutrophils (mPMN); assay: Ca2+ flux assay in mouse neutrophils
In short: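 Neutrophils taken from BALB/c mouse tibia and femur bone marrow. Isolated on a 45/50/55/62/81% Percoll gradient (1600g, 30 min, 10 °C), then Histopaque 1119 to remove red cells, and kept in HBSS−. Ca2+ fluorescence (485/538 nm) monitored every 5 s for 240 s at room temperature after compound addition. Maximal change over baseline normalized to 5 nM WKYMVm. EC50 from 5–6-point nonlinear regression, three independent experiments.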

mouse Fpr2 = molecular target: T2, mouse Fpr2 (Mus musculus, UniProt O88536); assay: Ca2+ flux assay in mFpr2-RBL cells
T2 sequence (O88536 1-351): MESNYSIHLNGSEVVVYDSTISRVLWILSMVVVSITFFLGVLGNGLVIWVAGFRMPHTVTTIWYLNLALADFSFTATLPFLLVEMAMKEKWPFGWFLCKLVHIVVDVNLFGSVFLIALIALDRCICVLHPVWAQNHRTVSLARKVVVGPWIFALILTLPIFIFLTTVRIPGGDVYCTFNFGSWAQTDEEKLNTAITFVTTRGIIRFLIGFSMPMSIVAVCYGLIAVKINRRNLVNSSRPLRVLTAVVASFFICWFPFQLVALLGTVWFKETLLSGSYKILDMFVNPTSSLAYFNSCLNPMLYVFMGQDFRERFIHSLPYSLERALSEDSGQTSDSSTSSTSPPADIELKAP
In short: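 RBL-2H3 cells stably expressing mouse Fpr2, grown in DMEM with 20% FBS, 10 mM HEPES and G418. Fluo-4 AM loaded (1.25 µg/mL final, 30 min, 37 °C, dark) in HBSS− with HEPES, then resuspended in HBSS with HEPES at 2 × 10^5 cells/well. Fluorescence (485/538 nm) read every 5 s for 240 s at room temperature. Peak rise over baseline was taken and EC50 fitted from 5–6-point curves. Mean of three experiments.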

[2] = tested on: human polymorphonuclear neutrophils (hPMN); assay: Ca2+ flux assay in human neutrophils; conditions: Homo sapiens, Polymorphonuclear neutrophil, read-out: hPMN EC50
In short: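 Neutrophils from healthy donors' blood, purified by dextran sedimentation, Histopaque 1077 gradient and hypotonic red-cell lysis (>95% pure, >98% viable). Cells in HBSS− with 10 mM HEPES were loaded with Fluo-4 AM (1.25 µg/mL final) for 30 min at 37 °C, then plated at 2 × 10^5 cells/well. Fluorescence (485/538 nm) read every 5 s for 240 s at room temperature. Peak change normalized to 5 nM fMLF. EC50 from 5–6-point nonlinear regression, three experiments.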

mouse Fpr1 = molecular target: T3, mouse Fpr1 (Mus musculus, UniProt P33766); assay: Ca2+ flux assay in mFpr1-RBL cells
T3 sequence (P33766 1-364): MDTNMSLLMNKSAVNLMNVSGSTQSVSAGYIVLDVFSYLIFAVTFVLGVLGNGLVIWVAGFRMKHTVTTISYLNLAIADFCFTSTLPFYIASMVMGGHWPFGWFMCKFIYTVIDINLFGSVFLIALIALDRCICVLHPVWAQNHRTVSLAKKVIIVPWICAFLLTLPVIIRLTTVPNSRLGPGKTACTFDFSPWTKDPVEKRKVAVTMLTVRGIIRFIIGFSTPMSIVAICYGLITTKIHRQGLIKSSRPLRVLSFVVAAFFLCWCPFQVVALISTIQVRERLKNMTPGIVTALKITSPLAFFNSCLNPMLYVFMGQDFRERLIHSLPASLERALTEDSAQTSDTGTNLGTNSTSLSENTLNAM
In short: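 RBL-2H3 cells carrying mouse Fpr1 were grown in DMEM with 20% FBS, 10 mM HEPES and G418 (250 µg/ml). Cells were loaded with Fluo-4 AM (1.25 µg/mL final, 30 min, 37 °C, dark) and plated at 2 × 10^5 cells/well. Fluorescence (485/538 nm) was read every 5 s for 240 s at room temperature after compound addition. Maximal rise over baseline normalized to 5 nM WKYMVm. EC50 from 5–6-point nonlinear fits, three experiments.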

FPR1 = molecular target: T4, FPR1 (Homo sapiens, UniProt P21462); assay: Ca2+ flux assay in FPR1-HL60 cells
T4 sequence (P21462 1-350): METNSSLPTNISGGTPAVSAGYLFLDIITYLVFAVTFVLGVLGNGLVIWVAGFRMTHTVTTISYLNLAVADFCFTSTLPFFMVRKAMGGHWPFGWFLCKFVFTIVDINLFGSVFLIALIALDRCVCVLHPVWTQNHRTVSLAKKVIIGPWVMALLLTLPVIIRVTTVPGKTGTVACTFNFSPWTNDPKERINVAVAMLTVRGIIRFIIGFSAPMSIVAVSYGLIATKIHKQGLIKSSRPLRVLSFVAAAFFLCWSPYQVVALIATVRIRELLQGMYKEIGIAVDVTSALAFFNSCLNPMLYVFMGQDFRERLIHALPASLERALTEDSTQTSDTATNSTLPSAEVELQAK
In short: as §1

FPR3 = molecular target: T5, FPR3 (Homo sapiens, UniProt P25089); assay: Ca2+ flux assay in FPR3-HL60 cells
T5 sequence (P25089 1-353): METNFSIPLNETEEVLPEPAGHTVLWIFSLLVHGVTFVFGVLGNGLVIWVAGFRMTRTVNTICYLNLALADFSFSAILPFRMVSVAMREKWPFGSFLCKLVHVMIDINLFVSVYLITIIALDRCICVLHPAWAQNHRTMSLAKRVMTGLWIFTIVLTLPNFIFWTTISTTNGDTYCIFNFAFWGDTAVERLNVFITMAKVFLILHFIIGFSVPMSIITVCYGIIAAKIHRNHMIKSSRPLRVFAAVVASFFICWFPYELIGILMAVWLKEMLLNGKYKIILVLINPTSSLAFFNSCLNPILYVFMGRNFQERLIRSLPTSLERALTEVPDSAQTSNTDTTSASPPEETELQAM
In short: as §1

human neutrophils = assay: Cell migration; conditions: Neutrophil, 1 h, read-out: EC50 in migration assay
In short: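 Human neutrophils at 2 × 10^6 cells/mL in HBSS with 2% FBS, placed above a 5.0 µm polycarbonate membrane. Lower wells held test compound, DMSO (negative control) or 1 nM fMLF (positive control). Migration ran 60 min at 37 °C, 5% CO2. Migrated cells counted by ATP luminescence against neutrophil standard curves and expressed as % of spontaneous migration. EC50 from 5–6-point nonlinear fits; mean ± SD, three donors.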

[3] = % of the response induced by 5 nM WKYMVm

- EC50 (FPR2; FPR2-HL60 EC50, Ca2+ flux, HL-60 cells transfected with FPR2): 35 ± 100 nM
- Emax (FPR2; read-out: FPR2-HL60 Efficacy): 120%
- EC50 ([1]; Mus musculus, Polymorphonuclear neutrophil, read-out: mPMN EC50): 6000 ± 1900 nM
- EC50 (mouse Fpr2): 18300 ± 3800 nM
- mFpr2-RBL Efficacy (mouse Fpr2; [3]): 35%
- EC50 [2]: 300 ± 44 nM
- EC50 (mouse Fpr1): 18500 ± 4100 nM
- mFpr1-RBL Efficacy (mouse Fpr1; [3]): 25%
- EC50 (FPR1): 4000 ± 890 nM
- Emax (FPR1; read-out: FPR1-HL60 Efficacy): 115%
- EC50 (FPR3): 670 ± 220 nM
- FPR3-HL60 Efficacy (FPR3; [3]): 110%
- EC50 (human neutrophils): 450 ± 170 nM
SMILES: COc1ccc(Nc2c(-c3ccn(C)n3)c(C)nn(CC(=O)Nc3ccc(Br)cc3)c2=O)cc1 [Compound 27b, N-(4-Bromophenyl)-2-[5-(4-methoxyphenylamino)-3-methyl-4-(1-methyl-1H-pyrazol-3-yl)-6-oxo-6H-pyridazin-1-yl]acetamide]
- mPMN Efficacy [1, 3]: 80%
